# What was measured:
# [1] = Volume of distribution in cynomolgus monkey at 5 mg/kg, iv administered as bolus injection by LC-MS/MS analysis; type: ADME, organism-based, Macaca fascicularis; parameters: dose 5 mg/kg, route intravenous; settings: in vivo
# Outline: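 Monkey i.v. bolus at 5 mg/kg nominal (n=3), TCEP-treated HEPES solution, via cephalic or saphenous vein. Arterial blood into NEM tubes over 9 days. Plasma measured by LC-MS/MS; Vd = dose/(AUCinf·λz).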
# [2] = Tmax in Sprague-Dawley rat at 10 mg/kg, po administered via gavage measured under fed conditions by LC-MS/MS analysis; type: ADME, organism-based; parameters: dose 10 mg/kg, route oral; settings: in vivo
# Outline: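 Nonfasted male Sprague-Dawley rats gavaged once at 10 mg/kg in 50 mM HEPES-buffered saline pH 7.4. Blood into heparin/NEM tubes at 0, 0.25, 0.5, 1, 2, 4, 6, 8 and 24 h. Plasma analysed by LC-MS/MS; Tmax taken as the observed value.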
# [3] = Clearance in Sprague-Dawley rat at 30 mg/kg, iv administered as bolus injection measured under fasted conditions by LC-MS/MS analysis; type: ADME, organism-based; parameters: dose 30 mg/kg, route intravenous; settings: in vivo
# Outline: (§1)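 Male Sprague-Dawley rats (280–330 g), jugular vein cannulated, fasted overnight until 4 h post-dose. Single tail-vein bolus of 0.1, 1, 10 or 30 mg/kg in 50 mM HEPES buffered saline, pH 7.4. Blood drawn 0–24 h into heparin tubes containing NEM. Plasma quantified by LC-MS/MS after NEM derivatization. Noncompartmental analysis: AUClast by linear trapezoidal rule, Cl = dose/AUC0-∞. Mean ± S.D., n = 4–9.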
# [4] = Cmax in Sprague-Dawley rat brain at 10 mg/kg, po administered as single dose measured per gm of tissue by LC-MS/MS analysis; type: ADME, organism-based; parameters: dose 10 mg/kg, route oral
# Outline: (§2)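 Male Sprague-Dawley rats were dosed orally with 10 mg/kg/day, either once or daily for 5 days; n = 4 per group. Blood was taken by cardiac puncture and liver, kidney, brain and sciatic nerve were collected at 0–8 h post-dose. Tissues were homogenized in PBS containing NEM at equal volume per gram. NEM-derivatized analyte was extracted with methanol and quantified by LC-MS/MS (1–5000 ng/ml). Cmax is the observed value.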
# [5] = Cmax in Sprague-Dawley rat liver at 10 mg/kg, po administered as single dose measured per gm of tissue by LC-MS/MS analysis; type: ADME, organism-based; parameters: dose 10 mg/kg, route oral; outline: as §2
# [6] = Half life in Sprague-Dawley rat at 30 mg/kg, po administered via gavage measured under fasted conditions by LC-MS/MS analysis; type: ADME, organism-based; parameters: dose 30 mg/kg, route oral; settings: in vivo
# [7] = Tmax in cynomolgus monkey at 5 mg/kg, po by LC-MS/MS analysis; type: ADME, organism-based, Macaca fascicularis; parameters: dose 5 mg/kg, route oral; settings: in vivo
# Outline: (§3)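 Cynomolgus monkeys (n=3) dosed at 5 mg/kg nominal, TCEP-treated 50 mM HEPES solution, either as i.v. bolus (cephalic or saphenous vein) or orally. Arterial cannula blood into heparin/NEM tubes for up to 9 days. Plasma parent and homodisulfide measured by LC-MS/MS; Tmax observed.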
# [8] = Cmax in Sprague-Dawley rat kidney at 10 mg/kg, po administered as single dose measured per gm of tissue by LC-MS/MS analysis; type: ADME, organism-based; parameters: dose 10 mg/kg, route oral; outline: as §2
# [9] = Apparent volume of distribution in Sprague-Dawley rat at 1 mg/kg, po administered via gavage measured under fasted conditions by LC-MS/MS analysis; type: ADME, organism-based; parameters: dose 1 mg/kg, route oral; settings: in vivo
# Outline: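 Fasted male Sprague-Dawley rats (280–330 g) received 0.1, 1, 10 or 30 mg/kg by oral gavage in 50 mM HEPES buffered saline, pH 7.4. Blood drawn at 0.25–24 h into heparin/NEM tubes; plasma analyzed by LC-MS/MS. Cmax taken as observed. AUC by linear trapezoidal rule with extrapolation by λz. Cl/F and Vd/F reported. Mean ± S.D., n = 4–9.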
# [10] = AUC(0 to last) in Sprague-Dawley rat at 10 mg/kg, iv by LC-MS/MS analysis; type: ADME, organism-based; parameters: time 0 - last, dose 10 mg/kg, route intravenous; settings: plasma
# Outline: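 Male Sprague-Dawley rats dosed intravenously at 10 mg/kg (n = 6). Blood sampling extended to 7 days into heparin tubes containing NEM. Plasma assayed for parent and homodisulfide by LC-MS/MS, calibration range 1–5000 ng/ml. Noncompartmental analysis, t1/2 = 0.693/λz. Mean ± S.D.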
# [11] = Phase 1 metabolic stability in monkey liver microsomes assessed as compound remaining at 10 uM measured for 1 hr by LC-MS/MS analysis; type: ADME, Macaca mulatta; settings: rhesus monkey, read-out: Stability
# Outline: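 Liver microsomes (0.5 mg/ml) were incubated with 10 µM compound (final) in 100 mM potassium phosphate, pH 7.4. An NADPH-regenerating system was present: 1.3 mM NADPH, 3.3 mM glucose 6-phosphate, 3.3 mM MgCl2, 0.4 U/ml G6PDH and 50 µM sodium citrate. Runs were in duplicate, with samples taken up to 1 h and quenched with acetonitrile containing internal standard. Loss of compound was followed by LC-MS/MS.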
# [12] = Tmax in cynomolgus monkey at 5 mg/kg, iv administered as bolus injection by LC-MS/MS analysis; type: ADME, organism-based, Macaca fascicularis; parameters: dose 5 mg/kg, route intravenous; settings: in vivo; outline: as §3
# [13] = Clearance in Sprague-Dawley rat at 1 mg/kg, iv administered as bolus injection measured under fasted conditions by LC-MS/MS analysis; type: ADME, organism-based; parameters: dose 1 mg/kg, route intravenous; settings: in vivo; outline: as §1
# [14] = Phase 1 metabolic stability in human liver microsomes assessed as compound remaining at 10 uM measured for 1 hr by LC-MS/MS analysis in absence of cofactors; type: ADME; settings: read-out: Stability
# Outline: (§4)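 Cofactor-free controls were run for each microsomal incubation: 0.5 mg/ml liver microsomes with 10 µM compound, omitting cofactors, so that cofactor-independent degradation could be measured. Samples were taken up to 1 h, quenched with acetonitrile containing internal standard, and the percent remaining was determined by LC-MS/MS.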
# [15] = Elimination half life in cynomolgus monkey at 5 mg/kg, po by LC-MS/MS analysis; type: ADME, organism-based, Macaca fascicularis; parameters: dose 5 mg/kg, route oral; settings: in vivo, read-out: beta t1/2 (converted)
# Outline: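 Cynomolgus monkeys (n = 3) received a nominal 5 mg/kg dose in 50 mM HEPES, TCEP-treated to prevent disulfide formation. Dosing was either an IV bolus via cephalic or saphenous vein or oral. Arterial cannula blood was collected into NEM-containing heparinized tubes for up to 9 days and analyzed by LC-MS/MS. Noncompartmental analysis gave t1/2 = 0.693/λz and F% = dose-normalized mean AUCinf p.o./i.v. ×100.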
# [16] = Phase 2 metabolic stability in monkey liver microsomes assessed as compound remaining at 10 uM measured for 1 hr by LC-MS/MS analysis in absence of cofactors; type: ADME, Macaca mulatta; settings: rhesus monkey, read-out: Stability; outline: as §4
# [17] = system: Rattus norvegicus; assay: Toxicity in Sprague-Dawley rat chronic constriction injury model assessed as paw withdrawal latencies on non-ligated side at 10 mg/kg/day, po; type: organism-based; parameters: route oral; settings: in vivo
# [18] = Phase 2 metabolic stability in monkey liver microsomes assessed as compound remaining at 10 uM measured for 1 hr by LC-MS/MS analysis; type: ADME, Macaca mulatta; settings: rhesus monkey, read-out: Stability
# Outline: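 For glucuronidation, compound was preincubated at 37°C in 50 mM Tris-HCl, pH 7.5, with 0.5 mg/ml liver microsomes, 8 mM MgCl2 and 25 µg/ml alamethicin. Reactions were started in duplicate with 2 mM UDPGA (final). Samples were taken up to 1 h, quenched with acetonitrile containing internal standard, and compound disappearance was measured by LC-MS/MS.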
compound,measurement,setting,value
O=C(O)c1cccc(-c2cccc(CCS)c2C(=O)O)c1,Vd,[1],0.72 L/kg
same,Tmax,[2],17.4 min
same,clearance,[3],3 mL/min/kg
same,Cmax,[4],25 ng/g
same,Cmax,[5],453 ng/g
same,half-life,[6],189 min
same,Tmax,[7],25.2 min
same,Cmax,[8],405 ng/g
same,Vd/F,[9],1.65 L/kg
same,AUC(0-t),[10],86700 ng·h/mL
same,"remaining at 1 h, 10 µM",[11],> 90%
same,Tmax,[12],4.8 min
same,clearance,[13],0.833 mL/min/kg
same,"remaining at 1 h, 10 µM",[14],> 90%
same,half-life,[15],574 min
same,"remaining at 1 h, 10 µM",[16],> 90%
same,Activity,[17],Non-toxic
same,"remaining at 1 h, 10 µM",[18],> 90%
